Laboratory results from publication PMC2680181 (Journal of medicinal chemistry, 2009).

molecular target: T1, human MIF binding to its receptor, CD74 (Homo sapiens, UniProt P14174); assay: MIF-CD74 binding assay; settings: NA = measured, but not active
T1 sequence (P14174 2-115 limits assumed): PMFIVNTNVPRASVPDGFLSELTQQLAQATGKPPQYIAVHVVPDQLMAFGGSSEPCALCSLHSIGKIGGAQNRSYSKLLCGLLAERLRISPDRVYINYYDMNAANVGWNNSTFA

| SMILES | IC50 (µM) MIF-CD74 binding assay |
| --- | --- |
| O=C(O)c1cc(-n2cnnn2)ccc1O [Compound 15] | very weak MIF-CD74 antagonists |
| CC(=O)Nc1cccc2ccc(-c3cnc4ccccc4c3)nc12 [Compound 28] | inactive |

Now from value to molecule:

| IC50 (µM) MIF-CD74 binding assay | SMILES |
| --- | --- |
| inactive | O=c1oc2c(O)c(O)ccc2cc1-c1nc2ccccc2s1 [Compound 11] |
| very weak MIF-CD74 antagonists | O=C(O)c1cc(-n2cnnc2)ccc1Cl [Compound 16] |
| inactive | O=c1c2ccc(F)cc2sn1-c1ccc(Cl)cc1 [Compound 32] |

system: MIF tautomerase; assay: not given; settings: covalent inhibitor; cited from earlier work

| SMILES | tautomerase inhibitor potency |
| --- | --- |
| CC(=O)N=C1C=CC(=O)C=C1 [NAPQI, N-acetyl-p-benzoquinone] | 40 µM |

molecular target: T2, MIF tautomerase activity (rhMIF) (Homo sapiens, UniProt P14174); assay: 4-HPP tautomerase assay; assay type: biochemical; settings: max inhibition printed in place of IC50
T2 sequence (P14174 2-115 limits assumed): T1 sequence (P14174 2-115 limits assumed)
Outline: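 Recombinant human MIF (purified) was pre-incubated with test compound. 4-HPP was dissolved in 50 mM ammonium acetate, pH 6.0, equilibrated to room temperature and stored at 4 °C. At 25 °C, 4-HPP was added to a cuvette of 0.435 M boric acid, pH 6.2, plus the enzyme–compound mix. A305 increase was read over 30–90 s, in triplicate. Compounds spanned a 5000-fold concentration range.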

| maximal inhibition in 4-HPP tautomerase assay | SMILES |
| --- | --- |
| max 40% | Oc1ccc(/C=C/c2ccc3cccc(O)c3n2)cc1 [Compound 26] |
| max 38% | Oc1ccc2c(c1)oc1ccccc12 [Compound 29] |
| max 30% | O=C(O)c1cccc(-c2cc[nH]n2)c1 [Compound 33] |

same assay, conditions: substrate 4-HPP; NA = measured, but not active

| IC50 (µM) 4-HPP tautomerase assay | SMILES |
| --- | --- |
| inactive | COC(=O)C[C@H]1CC(c2ccc(O)cc2)=NO1 (racemic) [Compound 9, (S,R)-3-(4-hydroxyphenyl)-4,5-dihydro-5-isoxazole acetic acid methyl ester, reference compound] |
| weak tautomerase inhibitors | CC(=O)Oc1ccc2nc(-c3cc4ccccc4o3)oc(=O)c2c1 [Compound 17] |
| weak tautomerase inhibitors | Oc1c(C(Nc2cccc(F)c2)c2ccccn2)ccc2cccnc12 (stereo not drawn) [Compound 18] |
| weak tautomerase inhibitors | Oc1ccc(/C=C/c2ccc3cccc(O)c3n2)cc1 [Compound 26] |

molecular target: T2, MIF tautomerase activity (rhMIF); assay: Michaelis-Menten analysis of MIF tautomerase with 4-HPP as substrate; assay type: biochemical; settings: Lineweaver-Burk plots, Vmax unchanged

| mode of tautomerase inhibition | SMILES |
| --- | --- |
| competitive inhibition | O=C(c1cc2ccccc2o1)N1CCc2ccccc21 [Compound 23] |
| competitive inhibition | Cc1ccc2oc(=O)n(Cc3ccccc3)c2c1 [Compound 24] |
